Columns and labels:
[1] = Induction of intracellular iron mobilization in human […] cells relative to control; format: functional; set-up: concentration or dose not given beside the values
Summary of the method: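 SK-N-MC cells prelabeled with 59Fe-Tf (0.75 µM) for 3 h at 37 °C, washed four times with ice-cold PBS, then incubated with chelator (50 µM) for 3 h at 37 °C. Released 59Fe in medium and cell pellet counted by γ-scintillation. Mean ± SD, three experiments, triplicate determinations.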

[2] = Antiproliferative activity against human […] cells by MTT assay; format: cell-based
Summary of the method: (§1)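 MTT assay of cell proliferation; MTT colour formation directly proportional to viable cell number counted by Trypan blue staining. IC50 reported as mean ± SD of three experiments.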

[3] = tested on: MRC5; experiment: Antiproliferative activity against human MRC5 cells by MTT assay; format: cell-based; summary of the method: as §1
[4] = Partition coefficient, log P of the compound; format: physicochemical; settings: octanol/water
Summary of the method: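 Octanol–water partition coefficient measured spectrophotometrically.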

SMILES	Activity [1] [%]	IC50 [2] [µM]	IC50 [3] [µM]	logP [4]
C/C(=N\NC(=O)c1ccc([N+](=O)[O-])cc1)c1cnccn1	31	1.39	2.87	2.1
C/C(=N\NC(=O)c1ccncc1)c1cnccn1 [METHYL PYRAZINYLKETONE ISONICOTINOYL HYDRAZONE]	31	5.79	25.2	1.2
C/C(=N\NC(=O)c1ccc(O)cc1)c1cnccn1	39	16.8	> 80	1.9
O=C(N/N=C/c1ccccn1)c1ccc([N+](=O)[O-])cc1		35.5		
C/C(=N\NC(=O)c1ccccc1)c1cnccn1 [METHYL PYRAZINYLKETONE BENZOYL HYDRAZONE]	31	3.62	7.04	1.9
O=C(N/N=C/c1c(O)ccc2ccccc12)c1ccncc1	44	0.83		
O=C(N/N=C/c1ccccn1)c1ccc(O)cc1		> 80		
C/C(=N\NC(=O)c1ccc(Br)cc1)c1cnccn1	31	1.22	2.94	2.9
O=C(N/N=C/c1ccccn1)c1ccc(C(F)(F)F)cc1		22.4		
O=C(N/N=C/c1ccccn1)c1ccc(Br)cc1		17.7		
Cc1ncc(CO)c(/C=N/NC(=O)c2ccncc2)c1O [PYRIDOXAL ISONICOTINOYL HYDRAZONE]	40			
C/C(=N\NC(=O)c1ccc(N)cc1)c1cnccn1	34	58.8	> 80	1.3
CC(=O)N(O)CCCCCNC(=O)CCC(=O)N(O)CCCCCNC(=O)CCC(=O)N(O)CCCCCN [DEFEROXAMINE]	16	12.1		
C/C(=N\NC(=O)c1cccc(Br)c1)c1cnccn1	31	1.15	3.12	2.9
C/C(=N\NC(=O)c1cccs1)c1cnccn1 [METHYL PYRAZINYLKETONE THIOPHENECARBOXYL HYDRAZONE]	31	2.13	5.54	2.6
O=C(N/N=C/c1ccccn1)c1ccccc1		19.2		
O=C(NN=C(c1ccccn1)c1ccccn1)c1cccc(Br)c1		0.24		
CN(C)C(=S)NN=C(c1ccccn1)c1ccccn1		0.001		
O=C(N/N=C/c1ccccn1)c1cccs1		22.7		
NC(=S)N/N=C/c1ncccc1N [TRIAPINE]		0.66		
O=C(N/N=C/c1ccccn1)c1ccncc1		> 80		
O=C(NN=C(c1ccccn1)c1ccccn1)c1ccc(C(F)(F)F)cc1		0.24		
Nc1ccc(C(=O)N/N=C/c2ccccn2)cc1		> 80		
O=C(NN=C(c1ccccn1)c1ccccn1)c1ccccc1		3.04		
C/C(=N\NC(=O)c1ccc(C(F)(F)F)cc1)c1cnccn1	31	1.16	2.09	2
O=C(NN=C(c1ccccn1)c1ccccn1)c1ccc(Br)cc1		0.3		
O=C(NN=C(c1ccccn1)c1ccccn1)c1ccc([N+](=O)[O-])cc1		0.26		
